Article PMC13601514 (Nature Communications, 2026)
“Also recorded” adds a separate entry of the source.

Assays:
[1] = system: ULK3; experiment: Immunoblot in U266 MM cells; type: cell-based, Human; settings: 6 h
Summary of the method: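 Lysates quantified by BCA; 30 μg protein run on 10–15% SDS-PAGE (100 V, 2 h) and transferred to PVDF. Membranes blocked 1 h in TBST with 5% milk/5% BSA, probed overnight at 4 °C with primary (1:1000), then HRP secondary (1:1000). ECL detection; densitometry values annotated on the blot.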

[2] = system: MM cells (5TGM1, 8226, and U266); experiment: MTS assay on MM cells; type: cell-based
Summary of the method: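 MM lines grown at 37 °C in RPMI 1640 with 10% heat-inactivated FBS plus pen/strep and plated at 2 × 10^5 cells/mL (96-well) or 3 × 10^5 cells/mL (384-well). Exposed to test compound or vehicle (HPβCD or DMSO) for 48 h. MTS absorbance read at 490 nm after 2 h at 37 °C; mean of technical replicates; three independent experiments.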

[3] = system: U266 MM cells; experiment: Cyto-ID autophagy assay; type: cell-based, Human; settings: U266, 1 μM
Summary of the method: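 U266 cells exposed to 1 μM test compound or vehicle for 6 h at 37 °C, washed, then stained 30 min in the dark with Cyto-ID Green plus DAPI (100 ng/ml) in 1% FBS assay buffer. Flow cytometry gave MFI and % Cyto-ID+ in live singlet cells. Confocal imaging (Hoechst/Cyto-ID) gave mean cytoplasmic intensity per group, compared by Kruskal–Wallis.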

Cc1[nH]c(/C=C2\C(=O)Nc3ccccc32)c(C)c1CCC(=O)O [SU6668]
ULK3 protein levels [1]: does not impact

N#CC[C@H](C1CCCC1)n1cc(-c2ncnc3[nH]ccc23)cn1 [ruxolitinib]
cell survival in vitro [2]: had no effect; also recorded: not affected

Cc1sc2c(c1C)C(c1ccc(Cl)cc1)=N[C@@H](CC(=O)OC(C)(C)C)c1nnc(C)n1-2 [JQ1]
autophagy (Cyto-ID) [3]: had no effect; also recorded: did not impact autophagy
